For data set [1], the system named is Mycobacterium tuberculosis. Description: Antitubercular activity against active stage of Mycobacterium tuberculosis H37Ra ATCC 25177 after 8 days by XTT reduction menadione assay. In kind it is functional. The settings on record: H37Ra ATCC 25177, 192 h. The method in brief:
(§1)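 M. tuberculosis H37Ra (ATCC 25177), grown to log phase (OD 1.0) in M. pheli medium from -70°C stock, subcultured once before inoculation. Incubation 8 days (active) or 12 days (dormant). XRMA read-out as absorbance at 470 nm.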
(Formazan colour is commonly taken as a measure of viable cells.)

Data set [2] is described as follows: Cytotoxicity against human HeLa cells assessed as growth inhibition by MTT assay. In kind it is cell-based. The procedure, abridged: (§2)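 MTT assay in duplicate on THP-1 leukaemia, A549 lung adenocarcinoma, PANC-1 pancreatic adenocarcinoma and HeLa cervical carcinoma cells, all obtained from ECCC.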
Data set [3] is described as follows: Selectivity index, ratio of GI50 for human HeLa cells to MIC for active stage of Mycobacterium tuberculosis H37Ra ATCC 25177. It counts as toxicity, cell-based. The settings on record: read-out: Selectivity Index. The procedure, abridged: (§3)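 Selectivity index is the cytotoxic GI50 against the named human cell line divided by the antimycobacterial value. Activity counted as specific when SI >10.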

Data set [4] can be described thus: Selectivity index, ratio of GI50 for human A549 cells to MIC for dormant stage of Mycobacterium tuberculosis H37Ra ATCC 25177. It counts as toxicity. As to conditions: read-out: Selectivity Index. The method in brief: as §3
The nature of data set [5]: Selectivity index, ratio of GI50 for human A549 cells to MIC for active stage of Mycobacterium tuberculosis H37Ra ATCC 25177 infected in human THP1 cells. It counts as toxicity, cell-based. As to conditions: read-out: Selectivity Index. The method in brief: as §3
A short description of data set [6]: Selectivity index, ratio of GI50 for human HeLa cells to MIC for dormant stage of Mycobacterium tuberculosis H37Ra ATCC 25177. In kind it is toxicity, cell-based. The settings on record: read-out: Selectivity Index. The procedure, abridged: as §3
Data set [7] in a line: Selectivity index, ratio of GI50 for human A549 cells to MIC for dormant stage of Mycobacterium tuberculosis H37Ra ATCC 25177 infected in human THP1 cells. In kind it is toxicity, cell-based. As to conditions: read-out: Selectivity Index. The method in brief:
as §3

The test system of data set [8] is Mycobacterium tuberculosis. Description: Antitubercular activity against dormant stage of Mycobacterium tuberculosis H37Ra ATCC 25177 infected in human THP1 cells after 12 days by nitrate reductase assay. In kind it is functional. The settings on record: H37Ra ATCC 25177, 288 h. The procedure, abridged: (§4)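 Ex vivo test of H37Ra in THP-1 cells by nitrate reductase assay, absorbance read at 540 nm. Active stage incubated 8 days and dormant stage 12 days. H37Ra (ATCC 25177) grown in M. pheli medium to OD 1.0 and subcultured once from -70°C stock.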

The test system of data set [9] is Mycobacterium tuberculosis. Description: Antitubercular activity against active stage of Mycobacterium tuberculosis H37Ra ATCC 25177 infected in human THP1 cells after 8 days by nitrate reductase assay. It counts as functional. As to conditions: H37Ra ATCC 25177, 192 h. The procedure, abridged: as §4
Data set [10] in a line: Selectivity index, ratio of GI50 for human HeLa cells to MIC for active stage of Mycobacterium tuberculosis H37Ra ATCC 25177 infected in human THP1 cells. In kind it is toxicity, cell-based. The settings on record: read-out: Selectivity Index. The procedure, abridged:
as §3

Data set [11] relates to Mycobacterium tuberculosis. Description: Antitubercular activity against dormant stage of Mycobacterium tuberculosis H37Ra ATCC 25177 after 12 days by XTT reduction menadione assay. It counts as functional. The settings on record: H37Ra ATCC 25177, 288 h. The procedure, abridged: as §1
Data set [12] is described as follows: Cytotoxicity against human THP1 cells assessed as growth inhibition by MTT assay. It counts as cell-based. As to conditions: THP-1 cells. The method in brief:
as §2

The nature of data set [13]: Cytotoxicity against human PANC1 cells assessed as growth inhibition by MTT assay. It counts as cell-based. The settings on record: PANC-1 cells. The procedure, abridged:
as §2

Data set [14] in a line: Selectivity index, ratio of GI50 for human PANC1 cells to MIC for dormant stage of Mycobacterium tuberculosis H37Ra ATCC 25177 infected in human THP1 cells. It counts as toxicity, cell-based. The settings on record: PANC-1 cells, read-out: Selectivity Index. The method in brief: as §3
Data set [15] can be described thus: Selectivity index, ratio of GI50 for human PANC1 cells to MIC for active stage of Mycobacterium tuberculosis H37Ra ATCC 25177 infected in human THP1 cells. It counts as toxicity, cell-based. As to conditions: PANC-1 cells, read-out: Selectivity Index. The procedure, abridged:
as §3

Data set [16] can be described thus: Selectivity index, ratio of GI50 for human A549 cells to MIC for active stage of Mycobacterium tuberculosis H37Ra ATCC 25177. The settings on record: read-out: Selectivity Index. In kind it is toxicity. The method in brief:
as §3

The nature of data set [17]: Selectivity index, ratio of GI50 for human PANC1 cells to MIC for active stage of Mycobacterium tuberculosis H37Ra ATCC 25177. It counts as toxicity. The settings on record: PANC-1 cells, read-out: Selectivity Index. The method in brief: as §3
Data set [18] is described as follows: Cytotoxicity against human A549 cells assessed as growth inhibition by MTT assay. It counts as cell-based. The procedure, abridged: as §2
Data set [19] can be described thus: Selectivity index, ratio of GI50 for human HeLa cells to MIC for dormant stage of Mycobacterium tuberculosis H37Ra ATCC 25177 infected in human THP1 cells. It counts as toxicity, cell-based. As to conditions: read-out: Selectivity Index. The method in brief:
as §3

The nature of data set [20]: Selectivity index, ratio of GI50 for human PANC1 cells to MIC for dormant stage of Mycobacterium tuberculosis H37Ra ATCC 25177. It counts as toxicity. As to conditions: PANC-1 cells, read-out: Selectivity Index. The method in brief:
as §3

Converted amounts (≈) assume the structure as drawn.

Take `COc1cc(-c2nc(SCCCn3cnc4sc5c(c4c3=O)CCCC5)n(CCCn3cnc4sc5c(c4c3=O)CCCC5)c(=O)c2C#N)cc(OC)c1OC`: the MIC in data set [1], in data set [8], in [9] and in data set [11] was over 30 µg/mL throughout. The GI50 (in general, the concentration at which growth is held to half of that of the control) was 89.6 µg/mL (≈ 110 µM) in data set [2], 81.4 µg/mL (≈ 100 µM) in [12], over 100 µg/mL in [13] and 83.1 µg/mL (≈ 102 µM) in data set [18]. Moreover, the selectivity ratio is 3 in data set [3]; under 3 in [4]; under 3 in data set [5]; 3 in data set [6]; 3 in [7]; 3 in data set [10]. Further, the selectivity ratio in data set [14] was over 3; in [15], over 3; in [16] it was 3; in data set [17], over 3; in data set [19] it was under 3; in data set [20], over 3.

Regarding `CCCCCc1cc2c(=O)n(CCCSc3nc(-c4cc(OC)c(OC)c(OC)c4)c(C#N)c(=O)[nH]3)cnc2s1`, the MIC (usually the lowest concentration found to suppress growth) in [1] was over 30 µg/mL; in data set [8], 9.8 µg/mL (≈ 16.8 µM); in data set [9], over 30 µg/mL; in data set [11] it was 12.3 µg/mL (≈ 21.1 µM). Further, the GI50 in data set [2] was 75.8 µg/mL (≈ 130 µM); in data set [12], over 100 µg/mL; in data set [13], 72.8 µg/mL (≈ 125 µM); in [18] it was over 100 µg/mL. The selectivity ratio in data set [3] was 3; in [4], over 8; in data set [5], over 3; in data set [6] it was 6; in [7] it was over 10; in data set [10], 3. Further, the selectivity ratio is over 7 in data set [14]; over 2 in [15]; over 3 in data set [16]; over 2 in data set [17]; 8 in [19]; over 6 in data set [20].

On to `CCCCCCCCn1c(SCCCn2cnc3sc4c(c3c2=O)CCCC4)nc(-c2cc(OC)c(OC)c(OC)c2)c(C#N)c1=O`, for which the MIC in data set [1], in data set [8], in data set [9] and in [11] was over 30 µg/mL each time. The GI50 in data set [2], in [12], in data set [13] and in [18] was over 100 µg/mL each time. Besides, the selectivity ratio in data set [3], in [4], in data set [5], in data set [6], in data set [7] and in [10] was over 3 each time. The selectivity ratio in data set [14], in [15], in data set [16], in data set [17], in data set [19] and in [20] was over 3 each time.

Regarding `N#Cc1c(-c2ccc(O)cc2)[nH]c(=S)[nH]c1=O`, the MIC in [1], in data set [8], in data set [9] and in data set [11] was over 30 µg/mL throughout. The GI50 in data set [2] worked out at 90.8 µg/mL (≈ 370 µM); in [12], 93 µg/mL (≈ 379 µM); in [13], 89.1 µg/mL (≈ 363 µM); in data set [18] it was 87.4 µg/mL (≈ 356 µM). Moreover, the selectivity ratio in [3] is 3; in data set [4], under 3; in data set [5], under 3; in data set [6] it was 3; in data set [7] it was 3; in data set [10], 3. Also, the selectivity ratio in [14] was under 3; in data set [15], 3; in [16], 3; in [17], 3; in [19], under 3; in data set [20] it was under 3.

In the case of `COc1cc(-c2nc(SCCCn3cnc4sc5c(c4c3=O)CCCC5)n(C)c(=O)c2C#N)cc(OC)c1OC`, the MIC in data set [1] turned out to be 27.9 µg/mL (≈ 48.1 µM); in data set [8] it was 21.5 µg/mL (≈ 37.1 µM); in [9], 26.9 µg/mL (≈ 46.4 µM); in data set [11] it was 26.1 µg/mL (≈ 45 µM). In addition, the GI50 turned out to be 70.7 µg/mL (≈ 122 µM) in data set [2], 89.7 µg/mL (≈ 155 µM) in data set [12], 24.8 µg/mL (≈ 42.8 µM) in data set [13] and 95.7 µg/mL (≈ 165 µM) in data set [18]. In addition, the selectivity ratio in [3] worked out at 3; in data set [4], 4; in data set [5], 4; in data set [6], 3; in [7] it was 4; in [10], 3. The selectivity ratio in [14] came out at 1; in [15], 1; in data set [16] it was 3; in data set [17] it was 1; in [19], 3; in data set [20], 1.

Turning to `COc1cc(-c2[nH]c(=S)[nH]c(=O)c2C#N)cc(OC)c1OC`, the MIC was over 30 µg/mL in [1], 11.3 µg/mL (≈ 35.4 µM) in [8], over 30 µg/mL in data set [9] and 17.3 µg/mL (≈ 54.2 µM) in [11]. Moreover, the GI50 was 63.7 µg/mL (≈ 199 µM) in data set [2], over 100 µg/mL in data set [12], over 100 µg/mL in data set [13] and over 100 µg/mL in data set [18]. The selectivity ratio was 2 in data set [3]; over 6 in data set [4]; over 3 in [5]; 4 in data set [6]; over 9 in data set [7]; 2 in data set [10]. Also, the selectivity ratio in [14] is over 9; in data set [15] it was over 3; in [16], over 3; in [17], over 3; in [19] it was 6; in [20] it was over 6.

In the case of `CCCc1cc2c(=O)n(CCCSc3nc(-c4cc(OC)c(OC)c(OC)c4)c(C#N)c(=O)[nH]3)cnc2s1`, the MIC in [1] was over 30 µg/mL; in data set [8], 11.9 µg/mL (≈ 21.5 µM); in data set [9], over 30 µg/mL; in data set [11], 19.1 µg/mL (≈ 34.5 µM). Also, the GI50 in [2] was 52.5 µg/mL (≈ 94.8 µM); in data set [12], over 100 µg/mL; in data set [13], over 100 µg/mL; in data set [18], over 100 µg/mL. Further, the selectivity ratio is 2 in [3]; over 5 in data set [4]; over 3 in data set [5]; 3 in [6]; over 8 in [7]; 2 in [10]. The selectivity ratio in [14] is over 8; in [15] it was over 3; in data set [16] it was over 3; in [17], over 3; in [19], 4; in data set [20], over 5.

As to `COc1cc(-c2nc(SCCCn3cnc4sc5c(c4c3=O)CCCC5)n(CCC(F)(F)C(F)(F)C(F)(F)C(F)(F)C(F)(F)C(F)(F)F)c(=O)c2C#N)cc(OC)c1OC`, the MIC in data set [1] was over 30 µg/mL; in data set [8] it was 8.8 µg/mL (≈ 9.65 µM); in [9], over 30 µg/mL; in data set [11], 11.7 µg/mL (≈ 12.8 µM). For the same molecule, the GI50 in data set [2], in data set [12], in data set [13] and in data set [18] was over 100 µg/mL each time. In addition, the selectivity ratio is over 3 in data set [3]; over 8 in data set [4]; over 3 in data set [5]; over 8 in data set [6]; over 11 in data set [7]; over 3 in data set [10]. The selectivity ratio in data set [14] is over 11; in data set [15], over 3; in data set [16], over 3; in data set [17], over 3; in [19], over 11; in data set [20], over 8.

Source of the values: ChEMBL document CHEMBL3992538, “Hybrids of thienopyrimidinones and thiouracils as anti-tubercular agents: SAR and docking studies” (Eur J Med Chem, 2017).
